According to paper PMC7036014 (Molecular cell, 2019):

Key:
PLIN5-pM (S155E) = molecular target: T1, PLIN5-pM (S155E) (Mus musculus, UniProt Q8BVZ1, S155E); assay: Tryptophan fluorescence quenching binding assay, PLIN5-pM; design: species or system murine
T1 sequence (Q8BVZ1 1-463 S155E): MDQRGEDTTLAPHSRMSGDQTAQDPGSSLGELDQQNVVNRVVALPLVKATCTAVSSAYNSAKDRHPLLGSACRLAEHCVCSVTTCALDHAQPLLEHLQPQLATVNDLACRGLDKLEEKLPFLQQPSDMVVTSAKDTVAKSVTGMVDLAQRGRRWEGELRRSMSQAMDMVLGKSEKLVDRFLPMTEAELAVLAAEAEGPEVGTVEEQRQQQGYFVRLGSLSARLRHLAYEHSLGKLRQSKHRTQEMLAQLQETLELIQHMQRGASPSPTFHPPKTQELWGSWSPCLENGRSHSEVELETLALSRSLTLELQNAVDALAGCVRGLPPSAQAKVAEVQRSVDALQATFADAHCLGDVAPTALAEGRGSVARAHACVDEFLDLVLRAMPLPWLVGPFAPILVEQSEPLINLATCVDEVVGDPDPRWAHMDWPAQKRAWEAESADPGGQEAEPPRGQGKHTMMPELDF

PGC-1α activity, MEFs = assay: PGC-1α luciferase reporter assay in MEFs; type: cell-based, mouse
SIRT1 = molecular target: T2, SIRT1 (Homo sapiens, UniProt Q96EB6); assay: Intrinsic tryptophan fluorescence quenching binding assay, SIRT1
T2 sequence (Q96EB6 1-747): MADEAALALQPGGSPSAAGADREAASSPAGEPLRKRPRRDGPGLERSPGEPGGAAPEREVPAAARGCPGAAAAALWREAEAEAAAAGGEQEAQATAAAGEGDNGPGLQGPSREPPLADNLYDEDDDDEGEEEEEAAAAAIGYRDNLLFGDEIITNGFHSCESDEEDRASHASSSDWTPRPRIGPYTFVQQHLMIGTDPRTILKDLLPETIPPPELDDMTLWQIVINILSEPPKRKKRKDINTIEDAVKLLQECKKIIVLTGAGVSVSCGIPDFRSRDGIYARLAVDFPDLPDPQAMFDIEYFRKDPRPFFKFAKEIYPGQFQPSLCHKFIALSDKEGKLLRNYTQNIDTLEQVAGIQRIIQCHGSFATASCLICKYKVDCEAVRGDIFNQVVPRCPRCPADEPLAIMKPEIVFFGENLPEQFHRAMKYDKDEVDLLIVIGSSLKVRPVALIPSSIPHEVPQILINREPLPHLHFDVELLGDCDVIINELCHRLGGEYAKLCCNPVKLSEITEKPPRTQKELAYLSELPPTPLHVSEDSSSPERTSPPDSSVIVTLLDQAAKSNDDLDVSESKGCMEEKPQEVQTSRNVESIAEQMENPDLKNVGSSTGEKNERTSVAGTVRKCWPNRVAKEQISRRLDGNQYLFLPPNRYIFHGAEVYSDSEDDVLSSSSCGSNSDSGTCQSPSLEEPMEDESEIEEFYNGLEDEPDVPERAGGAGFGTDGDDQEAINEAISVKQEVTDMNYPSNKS

PLIN5-pM = molecular target: T3, PLIN5-pM (Mus musculus, UniProt Q8BVZ1, S155E); assay: Circular dichroic analysis of PLIN5-pM with ligand; design: species or system murine; details: addition of ligand
T3 sequence (Q8BVZ1 1-463 S155E): T1 sequence (Q8BVZ1 1-463 S155E)
In short: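 Far-UV CD spectra of the PLIN5 phospho-mutants in 10 mM NaH2PO4, pH 7.5, with 10 mM NaCl, with and without ligand. Run at 25°C in a 1 mm path cuvette. Ligand incubated 2–5 min before each scan. Each spectrum is the average of ten scans, repeated in triplicate.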

[1] = system: PGC-1α activity, mouse L-cells; assay: PGC-1α luciferase reporter assay in L-cells; type: cell-based; details: Plin5 knockout L-cells

## CCCCCCCC/C=C\CCCCCCCC(=O)O [18:1, oleic acid]
PLIN5-pM (S155E)
  Kd: 36 ± 8 nM
PLIN5-pM (S155E); PLIN5-pM vs comparator
  increase in binding affinity of PLIN5-pM: 2.4 fold
PGC-1α activity, MEFs; 6 hrs, 500 μM 18:1
  basal PGC-1α activity, acute exposure: increased
PGC-1α activity, MEFs; PKA or ATGL inhibitors
  requirement of PKA-stimulated lipolysis for activation of PGC-1α: required
PGC-1α activity, MEFs; Sirt1 knockout MEFs
  regulation of PGC-1α activity in MEFs lacking Sirt1: SIRT1 was required
PGC-1α activity, MEFs; Sirt1 knockout MEFs + human Sirt1
  activation of PGC-1α in Sirt1 knockout cells rescued with GFP tagged human Sirt1: restored
PGC-1α activity, MEFs; acute and overnight loading vs non-loaded cells, isoproterenol/IBMX
  PGC-1α activity upon stimulation of β-adrenergic signaling: enhanced
PGC-1α activity, MEFs; vs non-loaded or 18:0/16:0 loaded cells
  PGC-1α activity with cAMP, individual fatty acid loading: synergized with cAMP
SIRT1
  Kd: 81 ± 9 nM
PLIN5-pM
  shape of the CD spectrum of PLIN5-pM: robustly altered
[1]
  regulation of PGC-1α activity in L-Cells lacking Plin5: PLIN5 was required
